We go through nine molecules from PMC2822702 (Biochimica et biophysica acta, 2009).

In one test the target is T1, Bid K157E (Mus musculus, UniProt P70444, K157E).
T1 sequence (P70444 1-195 K157E): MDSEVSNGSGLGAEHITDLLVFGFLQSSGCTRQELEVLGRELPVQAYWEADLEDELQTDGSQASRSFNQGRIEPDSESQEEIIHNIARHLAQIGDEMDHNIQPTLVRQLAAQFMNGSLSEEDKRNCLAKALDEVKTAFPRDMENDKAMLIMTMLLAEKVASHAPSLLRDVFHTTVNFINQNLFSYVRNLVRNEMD
Nature of the test: ADIFAB fluorescence quenching. In kind it is binding. The conditions noted are these: recombinant mouse Bid K157E mutant, ADIFAB 0.2 μM, room temperature. In short, it runs like this: (§1)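 Recombinant N-terminal His6-tagged mouse Bid was expressed in E. coli BL21(DE3)pLysS and purified on a chelating affinity column. ADIFAB at 0.2 μM in 10 mM Tris pH 8.0, 0.15 M NaCl, 1 mM EGTA was run alone or with Bid at 22–24 °C. Lipid ligand was titrated with excitation at 390 nm and emission read at 410–610 nm. Kd was taken from Stern–Volmer (F0/F) slopes.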

A further test addresses T2, wt Bid (Mus musculus, UniProt P70444).
T2 sequence (P70444 1-195): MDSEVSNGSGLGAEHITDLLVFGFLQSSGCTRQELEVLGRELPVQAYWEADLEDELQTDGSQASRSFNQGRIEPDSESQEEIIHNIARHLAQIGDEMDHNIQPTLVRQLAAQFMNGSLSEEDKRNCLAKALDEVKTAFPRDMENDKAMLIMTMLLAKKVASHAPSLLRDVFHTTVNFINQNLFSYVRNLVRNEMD
The test can be described thus: ADIFAB fluorescence quenching. In kind it is binding. The conditions noted are these: recombinant mouse wt Bid, ADIFAB 0.2 μM, room temperature. Summed up: as §1

The target of another test is T3, Bid R187E (Mus musculus, UniProt P70444, R187E).
T3 sequence (P70444 1-195 R187E): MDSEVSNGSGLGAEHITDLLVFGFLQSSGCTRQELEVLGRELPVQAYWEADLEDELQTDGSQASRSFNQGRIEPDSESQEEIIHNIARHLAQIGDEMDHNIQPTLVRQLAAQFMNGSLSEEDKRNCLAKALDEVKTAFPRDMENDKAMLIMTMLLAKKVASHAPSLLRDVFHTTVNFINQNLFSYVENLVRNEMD
Nature of the test: ADIFAB fluorescence quenching. The conditions noted are these: recombinant mouse Bid R187E mutant, ADIFAB 0.2 μM, room temperature. In kind it is binding. In short, it runs like this: as §1

Another test deals with mouse liver mitochondria. Nature of the test: Cell-free assay of cytochrome c release from isolated mitochondria. In kind it is biochemical. Conditions: for release of cytochrome c: 200 nM full-length recombinant Bid protein, no exogenous lysolipids, 15 min. In short, it runs like this:
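They were incubated 15 min at 22 °C with 200 nM recombinant full-length mouse Bid plus 2 μM LPC-C16 added from ethanol, then pelleted. Supernatant cytochrome c was immunoblotted and quantified by densitometry (n=3, t-test), with controls of 500 μM LPC-C16 and no Bid.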

Test [1] deals with FSK7 mouse mammary epithelial cells. Nature of the test: Anoikis of mammary epithelial cells expressing YFP-tagged Bid. The conditions noted are these: FL Bid YFP over-expressed, 5 h detached. Type of test: cell-based. Summed up: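 FSK7 cells were grown in DMEM/F-12 with 5 ng/ml EGF, 5 μg/ml insulin and 2% FCS at 37 °C, 5% CO₂. They were lipofected with C-terminal YFP-tagged full-length Bid or YFP alone. At 18 h post-transfection cells were detached onto polyHEMA for 5 h, cytospun, PFA-fixed and Hoechst-stained. Apoptosis was scored by nuclear morphology as mean ± SEM.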

As a reminder, the Kd is the constant that tells how readily two partners part at equilibrium. In the case of monolysocardiolipin [MCL], the results for the Kd at Bid K157E, at wt Bid and at Bid R187E were 1800 nM, 1300 nM and ~1400 nM, respectively.

For `CCCCCCCC/C=C\CCCCCCCC(=O)OC[C@@H](O)COP(=O)(O)OCC(O)CO` (stereo partly drawn) [LPG-C18, 1-oleyl-LPG], the dissociation constant Kd on Bid K157E came out at 200 nM; at wt Bid, 80 nM; at Bid R187E it was 100 nM.

Consider `CCCCCCCCCCCCCCCC(=O)OC[C@@H](O)COP(=O)([O-])OCC[N+](C)(C)C` [LPC-C16, 1-palmitoyl-LPC], for which the dissociation constant Kd was ~4000 nM at Bid K157E, ~4000 nM on wt Bid and 5500 nM on Bid R187E. Moreover, the “enhancement of cytochrome c release” value with mouse liver mitochondria (2 μM LPC-C16 with 200 nM K157E FL Bid) is “much stronger enhancement”. In addition, the “increase in capacity of releasing cytochrome c” value with mouse liver mitochondria (2 μM LPC-C16 with 200 nM R187E FL Bid) and in the test with mouse liver mitochondria (2 μM LPC-C16 with 200 nM wt FL Bid) was ~2 fold in each case.

B1: wt Bid: recombinant full-length wild type mouse Bid with N-terminal six-histidine tag (protein, UniProt P70444 1-195, looked up)
chain: MDSEVSNGSGLGAEHITDLLVFGFLQSSGCTRQELEVLGRELPVQAYWEADLEDELQTDGSQASRSFNQGRIEPDSESQEEIIHNIARHLAQIGDEMDHNIQPTLVRQLAAQFMNGSLSEEDKRNCLAKALDEVKTAFPRDMENDKAMLIMTMLLAKKVASHAPSLLRDVFHTTVNFINQNLFSYVRNLVRNEMD
modifications: full-length N-terminal His6 tag
As for B1, the “release of cytochrome c” value with mouse liver mitochondria is “some release of cytochrome c”.

B2: K157E Bid YFP: C-terminal YFP-tagged full-length mouse Bid K157E expressed by transfection (protein, UniProt P70444 1-195, looked up, variant K157E)
chain: MDSEVSNGSGLGAEHITDLLVFGFLQSSGCTRQELEVLGRELPVQAYWEADLEDELQTDGSQASRSFNQGRIEPDSESQEEIIHNIARHLAQIGDEMDHNIQPTLVRQLAAQFMNGSLSEEDKRNCLAKALDEVKTAFPRDMENDKAMLIMTMLLAEKVASHAPSLLRDVFHTTVNFINQNLFSYVRNLVRNEMD
modifications: full-length C-terminal YFP fusion
In the case of B2, the “sensitisation to anoikis compared with wt Bid” value in test [1] is “no difference”.

B3: K157E Bid: recombinant mouse Bid, lysine 157 replaced by glutamic acid (protein, UniProt P70444 1-195, looked up, variant K157E)
BH3-interacting domain death …: MDSEVSNGSGLGAEHITDLLVFGFLQSSGCTRQELEVLGRELPVQAYWEADLEDELQTDGSQASRSFNQGRIEPDSESQEEIIHNIARHLAQIGDEMDHNIQPTLVRQLAAQFMNGSLSEEDKRNCLAKALDEVKTAFPRDMENDKAMLIMTMLLAEKVASHAPSLLRDVFHTTVNFINQNLFSYVRNLVRNEMD
B3: in the test on mouse liver mitochondria, the “release of cytochrome c” value is given as “did not release cytochrome c”.

B4: R187E Bid YFP: C-terminal YFP-tagged full-length mouse Bid R187E expressed by transfection (protein, UniProt P70444 1-195, looked up, variant R187E)
chain: MDSEVSNGSGLGAEHITDLLVFGFLQSSGCTRQELEVLGRELPVQAYWEADLEDELQTDGSQASRSFNQGRIEPDSESQEEIIHNIARHLAQIGDEMDHNIQPTLVRQLAAQFMNGSLSEEDKRNCLAKALDEVKTAFPRDMENDKAMLIMTMLLAKKVASHAPSLLRDVFHTTVNFINQNLFSYVENLVRNEMD
modifications: full-length C-terminal YFP tag
B4: in test [1], the “sensitisation to anoikis compared with wt Bid” value is “no difference”.

B5: wt Bid YFP: C-terminal YFP-tagged full-length wild type mouse Bid expressed by transfection (protein, UniProt P70444 1-195, looked up)
chain: MDSEVSNGSGLGAEHITDLLVFGFLQSSGCTRQELEVLGRELPVQAYWEADLEDELQTDGSQASRSFNQGRIEPDSESQEEIIHNIARHLAQIGDEMDHNIQPTLVRQLAAQFMNGSLSEEDKRNCLAKALDEVKTAFPRDMENDKAMLIMTMLLAKKVASHAPSLLRDVFHTTVNFINQNLFSYVRNLVRNEMD
modifications: full-length C-terminal YFP tag
Take B5: in test [1] (nuclear morphology), the “apoptosis (cell death) after detachment” value is reported as “around 85%”.

B6: R187E Bid: recombinant mouse Bid, arginine 187 replaced by glutamic acid (protein, UniProt P70444 1-195, looked up, variant R187E)
BH3-interacting domain death …: MDSEVSNGSGLGAEHITDLLVFGFLQSSGCTRQELEVLGRELPVQAYWEADLEDELQTDGSQASRSFNQGRIEPDSESQEEIIHNIARHLAQIGDEMDHNIQPTLVRQLAAQFMNGSLSEEDKRNCLAKALDEVKTAFPRDMENDKAMLIMTMLLAKKVASHAPSLLRDVFHTTVNFINQNLFSYVENLVRNEMD
For B6, in the test with mouse liver mitochondria, the “release of cytochrome c” value is recorded as “some release of cytochrome c”.
